Source: PubChem (Broad Institute)
Env fusion inh – blocks HIV Env-driven cell-cell fusion; inhibition, % at 12.3 µM; HeLa-JRFL Env/CEM21 cell fusion, luciferase; hit rate 1.1% among 360,000;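 active = mean replicate inhibition score of at least 50 and every replicate individually at or above 50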;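 note: 0% = plate neutral controls and 100% = maraviroc near 300 nM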
FGF22 binding – binders of recombinant human FGF22 by thermal shift. SYPRO orange fluorescence; percent of sucrose octasulfate shift, DMSO zero. activity (Tm shift, normalised), % at 9.99 µM. hit rate 1.5% among 340,000. Q9HCT0;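 active = mean Tm shift, scaled 0 neutral to 100 positive control, at about 1.3% or above, every replicate too, limit read from the data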
Target sequence (Q9HCT0 whole entry, looked up): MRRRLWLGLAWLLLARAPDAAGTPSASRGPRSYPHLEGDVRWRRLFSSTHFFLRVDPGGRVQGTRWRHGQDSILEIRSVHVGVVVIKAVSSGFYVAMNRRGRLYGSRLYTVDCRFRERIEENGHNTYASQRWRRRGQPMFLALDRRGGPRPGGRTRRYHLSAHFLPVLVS
FN deposition inh – fibronectin deposition inhibition. AH1F fibroblasts, Alexa488-fibronectin deposition fluorescence, overnight. inhibition, % at 12.6 µM. hit rate 0.086% among 350,000;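 active = mean inhibition across replicates of 30% or more, regardless of how many single replicates reach that level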;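 note: positive control wells lacked labelled fibronectin entirely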
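Assay system: AH1F fibroblasts / Quantity: 10000 cells per well / Medium: DMEM plus 2% serum, read in PBS / Reagent: labelled fibronectin 24 nM / Dosing: single dose, pinned / Times: 1 h cell attachment, overnight exposure to compound and label / Signal: fluorescence, ex 485 nm, em 525 nm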
PAX8 inh HTS – inhibitors of PAX8 transcriptional activity in RMG-I cells; RMG-I TPO-luciferase reporter, SteadyGlo, 24 h; inhibition, % at 12.6 µM; hit rate 1.2% among 360,000; AID 652154;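 active = mean replicate inhibition at least 60% with every replicate also reaching 60%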;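 note: luciferase light reporting Pax8 driven TPO promoter activity; plate controls were median of neutral control wells for no effect and mitoxantrone controls for full effect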
EWS-Fli block – inhibitors of EWS/Fli oncoprotein transcriptional activity. inhibition, % at 12.6 µM. AID 651661. hit rate 0.67% among 350,000. A673 NR0B1-luciferase reporter, viability-normalised;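 active = mean inhibition of at least 50% after viability correction, with every replicate also passing that limit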;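 note: firefly luciferase signal divided by Alamar Blue viability fluorescence both relative to DMSO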
PGC1a acetyl inh – lowers PGC1a acetylation signal in U2OS cells; AlphaScreen anti-acetyl-lysine; with virally co-expressed GCN5 acetyltransferase; inhibition, % at 15.6 µM; hit rate 0.17% among 350,000; AID 651687;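 active = every replicate shows inhibition of at least 40%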;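 note: 0% = neutral control wells and 100% = positive control wells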
Numbers without * were called inactive; i = inactive; ? = inconclusive; nt = no result given; ! = not active in a repeat; [ ] = remark or other dose. Sampled rows, rich in hits. Any-hit rate of the full collection: about 3.1%.

SMILES	Env fusion inh	FGF22 binding	FN deposition inh	PAX8 inh HTS	EWS-Fli block	PGC1a acetyl inh
CC(C)(C)[S@@](=O)N1Cc2cc(C(=O)NC3CCCC3)nc(-c3cccc(Br)c3)c2[C@H]1CCO	nt	0	-9	16	nt	5
C[C@@H]1CN([C@H](C)CO)C(=O)c2cc(NS(=O)(=O)c3cccs3)ccc2O[C@@H](C)CCCCO[C@@H]1CN(C)Cc1ccc(C(F)(F)F)cc1	15[16.7 µM]	0	nt	94*	-1	-8
COc1cc(NC(=O)c2cccc3c2C(=O)N(Cc2cccnc2)C3)cc(OC)c1OC	2	0	-5	-2	-2	6
CCOP(=O)(O)c1ccccc1OCCOc1ccccc1P(=O)(O)OCC	nt	nt	nt	nt	nt	-5
O=S(=O)(N[C@@H]1CC[C@H](CCn2cc(-c3cccc(F)c3)nn2)O[C@H]1CO)c1ccc(F)cc1	6[16.7 µM]	0	6	nt	6	-9
Cc1ccc2[nH]c(-c3cccc(F)c3)cc(=O)c2c1	nt	0	-7	9	57*	nt
O=C(NCCCn1ccnc1)c1ccc(Cl)cc1[N+](=O)[O-]	0	43*	1	-11	-3	nt
CCOC(=O)C1CCN(C(=O)COC(=O)/C=C/c2ccc([N+](=O)[O-])cc2)CC1	-5	0	-6	6	5	-59
CC(C)(C)OC(=O)NCCCCCNC(=O)c1nc[nH]c1C(=O)NCc1ccc(CNC(=O)OC(C)(C)C)cc1	30	-1	-8	72*	28	nt
Cc1ccc(-n2cccc2C(=S)N=P(N(C)C)(N(C)C)N(C)C)cc1	8	nt	6	nt	nt	85*
CCOc1ccc(C(NC(=O)c2ccco2)c2ccc(OC)c(OC)c2)cc1 (centres undefined)	-26	nt	-2	nt	nt	nt
COc1ccc(-n2c(C)c([N+](=O)[O-])c3ccc(O)c(CN4CCCCC4)c32)cc1	?	nt	-5	-5	nt	10
CC(=O)Nc1ccc(NC(=O)C2(C)Cc3c(-c4cccc(NC(C)=O)c4)ccnc3O2)cc1 (centres undefined)	-18	0	13	18	-2	nt
Cc1cccc(CS(=O)(=O)c2ncc(Cl)c(C(=O)NCc3ccc4c(c3)OCO4)n2)c1	44	0	11	-6	nt	-39
CCOC(=O)c1sc(NC(=O)Nc2ccccc2Cl)cc1C	i	nt	6	-130	nt	nt
C#CCOc1ccc(C2C3=C(COC3=O)Nc3cc4c(cc32)OCO4)cc1OC (centres undefined)	-184	0	nt	86*	58*	nt
CCN(c1cccc(C)c1)S(=O)(=O)c1ccc(-c2cc(C)no2)s1	7	0	1	28	55*	6
O=C(NC(=S)Nc1ccc(N2CCOCC2)c(Cl)c1)c1cncc(Br)c1	-47	nt	2	-6	nt	nt
O=C(Nc1nccs1)c1ccc(Br)o1	nt	nt	nt	nt	nt	-2
C[C@H](CO)N1C[C@H](C)[C@H](CN(C)C(=O)c2ccccc2)OCCCC[C@H](C)Oc2ccc(NC(=O)Nc3cccc4ccccc34)cc2C1=O	7[16.7 µM]	0	nt	nt	5	7
COC1=CC(=O)C=C(OC)C1=O	-41	-1	-1	78*	63*	-107
CC(C)(C#N)Cc1cc(CC(C)(C)C#N)cc(C(C)(C)C)c1	33	0	0	-12	6	-4
Cc1c(NC(=O)c2cc(-c3ccccc3)nc3ccccc23)c(=O)n(-c2ccccc2)n1C	-36	0	1	0	0	10
Cn1c2ccccc2c(=O)c2ccc(C#CC3(N)CCCCC3)cc21	-114	-1	1	-147	-86	nt
